{
  "source": "ChEMBL document CHEMBL4364254",
  "about": "(J Med Chem, 2019)",
  "key": {"[1]": {"target": "5-hydroxytryptamine receptor 1B (Homo sapiens, UniProt P28222)", "sequence (P28222 whole entry)": "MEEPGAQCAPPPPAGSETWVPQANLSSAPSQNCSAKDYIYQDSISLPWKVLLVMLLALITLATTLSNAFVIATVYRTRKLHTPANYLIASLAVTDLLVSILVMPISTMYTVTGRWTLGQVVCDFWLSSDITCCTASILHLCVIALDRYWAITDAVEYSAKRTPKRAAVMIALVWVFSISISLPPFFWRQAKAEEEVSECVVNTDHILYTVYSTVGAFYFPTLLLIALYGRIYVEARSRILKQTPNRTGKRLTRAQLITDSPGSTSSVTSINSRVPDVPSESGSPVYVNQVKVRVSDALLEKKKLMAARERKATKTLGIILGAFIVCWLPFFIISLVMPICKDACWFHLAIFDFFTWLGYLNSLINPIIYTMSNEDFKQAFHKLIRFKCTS", "experiment": "Displacement of [3H]GR125743 from recombinant human 5HT1B after 60 mins by scintillation counting analysis"}, "Adenosine receptor A2a": {"target": "Adenosine receptor A2a (Homo sapiens, UniProt P29274)", "experiment": "Displacement of [3H]CGS21680 from recombinant human adenosine A2A receptor after 120 mins by scintillation counting analysis"}, "D(2) dopamine receptor": {"target": "D(2) dopamine receptor (Homo sapiens, UniProt P14416)", "experiment": "Displacement of [3H]7-OH-DPAT from recombinant human D2s receptor after 60 mins by scintillation counting analysis"}, "Glutamate NMDA receptor": {"target": "Glutamate NMDA receptor", "experiment": "Displacement of [3H]CGP 39653 from rat brain NMDA receptor after 60 mins by scintillation counting analysis"}, "[2]": {"target": "5-hydroxytryptamine receptor 3A (Homo sapiens, UniProt P46098)", "experiment": "Displacement of [3H]BRL43694 from recombinant human 5HT3 receptor after 120 mins by scintillation counting analysis"}, "Histamine H1 receptor": {"target": "Histamine H1 receptor (Homo sapiens, UniProt P35367)", "experiment": "Displacement of [3H]pyrilamine from recombinant human H1 receptor after 60 mins by scintillation counting analysis"}, "Endothelin-1 receptor": {"target": "Endothelin-1 receptor (Homo sapiens, UniProt P25101)", "sequence (P25101 whole entry)": "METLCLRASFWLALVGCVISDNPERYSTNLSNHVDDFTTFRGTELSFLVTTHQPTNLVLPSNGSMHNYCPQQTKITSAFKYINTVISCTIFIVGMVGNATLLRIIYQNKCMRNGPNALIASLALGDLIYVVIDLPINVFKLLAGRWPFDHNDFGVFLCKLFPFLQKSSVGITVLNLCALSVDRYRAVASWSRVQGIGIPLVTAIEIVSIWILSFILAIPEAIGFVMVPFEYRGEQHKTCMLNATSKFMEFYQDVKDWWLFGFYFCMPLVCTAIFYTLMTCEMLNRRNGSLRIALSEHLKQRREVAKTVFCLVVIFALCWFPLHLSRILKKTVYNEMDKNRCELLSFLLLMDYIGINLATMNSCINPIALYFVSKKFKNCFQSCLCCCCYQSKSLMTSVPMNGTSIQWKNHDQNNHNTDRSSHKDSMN", "experiment": "Displacement of [125I]endothelin-1 from recombinant human ETA receptor after 120 mins by scintillation counting analysis"}, "[3]": {"target": "Muscarinic acetylcholine receptor M1 (Homo sapiens, UniProt P11229)", "experiment": "Displacement of [3H]pirenzepine from recombinant human M1 receptor after 60 mins by scintillation counting analysis"}, "[4]": {"target": "Alpha-2A adrenergic receptor (Homo sapiens, UniProt P08913)", "experiment": "Displacement of [3H]RX 821002 from recombinant human alpha 2A adrenoceptor after 60 mins by scintillation counting analysis"}, "[5]": {"experiment": "Displacement of [125I]alpha-dendrotoxin from rat brain voltage-gated potassium ion channel after 60 mins by scintillation counting analysis"}, "[6]": {"target": "Sodium-dependent serotonin transporter (Homo sapiens, UniProt P31645)", "experiment": "Displacement of [3H]imipramine from recombinant human serotonin transporter after 120 mins by scintillation counting analysis"}, "Acetylcholinesterase": {"target": "Acetylcholinesterase (Homo sapiens, UniProt P22303)", "experiment": "Activity at human recombinant ACHE using acetylthiocholine as substrate measured after 30 mins by spectrophotometric assay"}, "[7]": {"target": "Cholecystokinin receptor type A (Homo sapiens, UniProt P32238)", "sequence (P32238 whole entry)": "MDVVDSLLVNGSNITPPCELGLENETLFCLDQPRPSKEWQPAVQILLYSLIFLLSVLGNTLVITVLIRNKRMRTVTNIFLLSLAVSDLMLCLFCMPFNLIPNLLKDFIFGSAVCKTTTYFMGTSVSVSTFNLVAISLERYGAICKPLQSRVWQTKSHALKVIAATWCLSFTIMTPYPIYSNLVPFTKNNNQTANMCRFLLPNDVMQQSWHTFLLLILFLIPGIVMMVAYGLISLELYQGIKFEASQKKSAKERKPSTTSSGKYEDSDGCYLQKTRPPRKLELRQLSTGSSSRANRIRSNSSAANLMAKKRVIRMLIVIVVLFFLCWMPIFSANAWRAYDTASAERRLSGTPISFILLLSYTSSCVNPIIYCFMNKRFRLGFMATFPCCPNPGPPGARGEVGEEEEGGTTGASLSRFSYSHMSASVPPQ", "experiment": "Displacement of [125I]CCK-8s from recombinant human CCK1 receptor after 60 mins by scintillation counting analysis"}, "[8]": {"target": "cGMP-inhibited 3',5'-cyclic phosphodiesterase 3A (Homo sapiens, UniProt Q14432)", "sequence (Q14432 whole entry)": "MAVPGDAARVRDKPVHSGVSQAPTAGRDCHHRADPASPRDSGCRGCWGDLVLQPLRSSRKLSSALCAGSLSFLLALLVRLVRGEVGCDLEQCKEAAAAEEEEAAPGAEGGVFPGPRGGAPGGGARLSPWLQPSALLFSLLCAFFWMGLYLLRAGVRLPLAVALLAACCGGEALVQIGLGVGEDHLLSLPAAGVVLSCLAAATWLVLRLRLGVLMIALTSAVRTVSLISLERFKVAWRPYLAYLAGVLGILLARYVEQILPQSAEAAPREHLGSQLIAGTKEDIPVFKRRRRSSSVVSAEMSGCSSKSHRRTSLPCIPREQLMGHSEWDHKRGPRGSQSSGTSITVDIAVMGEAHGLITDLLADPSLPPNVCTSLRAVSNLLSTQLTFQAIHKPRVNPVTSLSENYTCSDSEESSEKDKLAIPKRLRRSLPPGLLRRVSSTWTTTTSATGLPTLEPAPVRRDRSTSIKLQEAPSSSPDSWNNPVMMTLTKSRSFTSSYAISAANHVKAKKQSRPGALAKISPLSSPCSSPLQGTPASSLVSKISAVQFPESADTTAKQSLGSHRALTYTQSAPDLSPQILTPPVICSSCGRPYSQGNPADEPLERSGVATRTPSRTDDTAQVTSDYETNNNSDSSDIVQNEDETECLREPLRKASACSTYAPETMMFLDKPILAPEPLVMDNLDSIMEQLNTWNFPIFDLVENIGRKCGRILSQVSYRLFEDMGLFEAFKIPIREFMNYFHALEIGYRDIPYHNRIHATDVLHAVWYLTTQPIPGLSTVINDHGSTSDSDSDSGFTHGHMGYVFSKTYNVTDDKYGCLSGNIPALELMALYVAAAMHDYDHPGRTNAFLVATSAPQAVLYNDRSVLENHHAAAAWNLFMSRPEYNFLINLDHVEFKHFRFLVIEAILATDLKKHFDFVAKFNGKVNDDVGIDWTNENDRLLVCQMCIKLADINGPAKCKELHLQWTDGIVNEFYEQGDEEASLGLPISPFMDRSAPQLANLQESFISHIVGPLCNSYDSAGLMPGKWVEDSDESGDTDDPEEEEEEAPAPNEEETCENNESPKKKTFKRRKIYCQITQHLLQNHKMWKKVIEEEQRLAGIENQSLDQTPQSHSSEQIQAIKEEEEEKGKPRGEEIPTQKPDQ", "experiment": "Activity at human recombinant PDE3A using [3H]cAMP as substrate measured after 15 mins by scintillation counting analysis"}, "[9]": {"target": "Kappa-type opioid receptor (Homo sapiens, UniProt P41145)", "sequence (P41145 whole entry)": "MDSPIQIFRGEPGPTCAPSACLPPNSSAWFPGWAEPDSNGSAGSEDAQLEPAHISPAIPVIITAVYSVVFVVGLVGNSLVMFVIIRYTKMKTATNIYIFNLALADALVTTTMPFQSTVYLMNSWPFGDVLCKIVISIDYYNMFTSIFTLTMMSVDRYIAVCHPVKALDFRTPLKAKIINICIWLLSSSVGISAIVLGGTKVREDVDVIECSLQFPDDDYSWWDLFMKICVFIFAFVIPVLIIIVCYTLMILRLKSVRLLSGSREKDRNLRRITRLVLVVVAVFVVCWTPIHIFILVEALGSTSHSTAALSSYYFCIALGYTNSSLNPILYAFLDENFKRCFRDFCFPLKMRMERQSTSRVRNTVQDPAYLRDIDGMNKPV", "experiment": "Displacement of [3H]U69593 from recombinant human KOR after 60 mins by scintillation counting analysis"}, "[10]": {"target": "Amine oxidase [flavin-containing] A (Rattus norvegicus, UniProt P21396)", "sequence (P21396 whole entry)": "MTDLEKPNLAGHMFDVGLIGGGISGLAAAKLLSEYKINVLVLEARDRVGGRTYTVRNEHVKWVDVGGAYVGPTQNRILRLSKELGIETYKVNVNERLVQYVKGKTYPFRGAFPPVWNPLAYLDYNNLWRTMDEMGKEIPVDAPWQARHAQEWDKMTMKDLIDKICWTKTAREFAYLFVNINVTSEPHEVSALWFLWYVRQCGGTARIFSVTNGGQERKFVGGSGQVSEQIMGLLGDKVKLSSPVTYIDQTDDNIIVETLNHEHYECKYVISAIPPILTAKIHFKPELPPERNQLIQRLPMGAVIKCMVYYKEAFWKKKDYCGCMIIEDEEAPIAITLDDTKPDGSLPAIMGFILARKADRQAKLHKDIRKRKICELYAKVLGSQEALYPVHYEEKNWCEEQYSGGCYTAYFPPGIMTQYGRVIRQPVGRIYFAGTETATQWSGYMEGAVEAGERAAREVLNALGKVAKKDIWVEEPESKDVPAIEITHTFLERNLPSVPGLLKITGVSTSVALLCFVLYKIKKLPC", "experiment": "Displacement of [3H]Ro41-1049 from rat brain MAOA after 60 mins by scintillation counting analysis"}, "[11]": {"target": "Sodium-dependent noradrenaline transporter (Homo sapiens, UniProt P23975)", "experiment": "Displacement of [3H]nisoxetine from recombinant human norepinephrine transporter after 120 mins by scintillation counting analysis"}, "Mus musculus [12]": {"tested_on": "Mus musculus", "experiment": "Anti-hepatosteatosis activity in ethanol-induced C57BL/6 mouse model of hepatic steatosis assessed as reduction in hepatic lipid accumulation at 0.03 to 0.3 mg/kg, po administered once daily via gavage for last 2 weeks of study measured post-last dose by oil red O staining-based light microscopic analysis", "type": "functional, organism-based", "in_short": "(§1)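 Female C57BL/6J mice (9 weeks old, 19–21 g) were kept on Lieber–DeCarli liquid diet, with ethanol raised from 1 to 5% (v/v) over 15 d and then held for 4 weeks, pair-fed. Dosing was 0.03, 0.1 or 0.3 mg/kg by oral gavage once daily for the last 2 weeks, in 0.5% Na-CMC/1% NMP/0.3% Tween 80. Read-outs were Oil Red O on 10 μm liver sections imaged at 10× and liver weight normalized to brain weight. n = 6–10 per group; t test versus ethanol + vehicle.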"}, "[13]": {"target": "Neuronal acetylcholine receptor; alpha4/beta2 (Homo sapiens, UniProt P17787+P43681)", "sequence (P17787 whole entry)": "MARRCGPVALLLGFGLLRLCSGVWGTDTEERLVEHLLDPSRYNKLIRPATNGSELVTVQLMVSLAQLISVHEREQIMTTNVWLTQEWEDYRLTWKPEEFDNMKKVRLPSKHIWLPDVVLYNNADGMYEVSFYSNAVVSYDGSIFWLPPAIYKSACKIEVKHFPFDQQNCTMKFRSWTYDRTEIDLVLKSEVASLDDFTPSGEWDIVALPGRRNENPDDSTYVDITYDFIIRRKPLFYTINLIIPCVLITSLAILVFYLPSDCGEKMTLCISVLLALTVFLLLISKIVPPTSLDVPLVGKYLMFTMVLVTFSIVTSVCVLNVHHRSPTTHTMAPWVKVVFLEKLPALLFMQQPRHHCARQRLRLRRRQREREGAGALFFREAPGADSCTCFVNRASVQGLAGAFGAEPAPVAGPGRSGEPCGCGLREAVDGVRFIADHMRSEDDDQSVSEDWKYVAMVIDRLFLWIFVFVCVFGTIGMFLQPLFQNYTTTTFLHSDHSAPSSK", "sequence (P43681 whole entry)": "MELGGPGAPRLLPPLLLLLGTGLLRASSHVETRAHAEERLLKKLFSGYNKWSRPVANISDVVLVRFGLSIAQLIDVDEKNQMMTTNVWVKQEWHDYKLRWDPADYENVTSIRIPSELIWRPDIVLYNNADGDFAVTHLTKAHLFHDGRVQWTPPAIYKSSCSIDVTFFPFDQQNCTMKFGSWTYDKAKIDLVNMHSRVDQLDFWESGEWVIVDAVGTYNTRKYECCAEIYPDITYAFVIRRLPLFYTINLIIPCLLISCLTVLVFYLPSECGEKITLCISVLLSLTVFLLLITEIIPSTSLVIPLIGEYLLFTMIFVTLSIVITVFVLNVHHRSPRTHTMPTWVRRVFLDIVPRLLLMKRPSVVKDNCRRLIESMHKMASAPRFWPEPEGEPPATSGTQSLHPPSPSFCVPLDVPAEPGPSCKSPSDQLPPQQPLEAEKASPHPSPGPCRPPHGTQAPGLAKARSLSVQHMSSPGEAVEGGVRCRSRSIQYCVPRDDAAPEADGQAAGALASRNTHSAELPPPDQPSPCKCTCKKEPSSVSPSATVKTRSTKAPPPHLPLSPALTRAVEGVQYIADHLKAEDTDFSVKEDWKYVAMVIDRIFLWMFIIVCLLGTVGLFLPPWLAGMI", "experiment": "Displacement of [3H]cytisine from recombinant human alpha4beta2 nAChR after 120 mins by scintillation counting analysis", "type": "protein-complex assay"}, "Glucocorticoid receptor": {"target": "Glucocorticoid receptor (Homo sapiens, UniProt P04150)", "experiment": "Displacement of [3H]dexamethasone from recombinant human GR after 360 mins by scintillation counting analysis"}, "[14]": {"target": "Beta-2 adrenergic receptor (Homo sapiens, UniProt P07550)", "experiment": "Displacement of [3H](-)CGP12177 from recombinant human beta2 adrenergic receptor after 120 mins by scintillation counting analysis"}, "[15]": {"target": "Voltage-dependent L-type calcium channel subunit alpha-1C (Rattus norvegicus, UniProt P22002)", "experiment": "Displacement of [3H]nitrendipine from rat brain Cav1.2 dihydropyridine site after 90 mins by scintillation counting analysis"}, "Mus musculus [16]": {"tested_on": "Mus musculus", "experiment": "Anti-hepatosteatosis activity in ethanol-induced C57BL/6 mouse model of hepatic steatosis assessed as reduction in liver weight at 0.3 mg/kg, po administered once daily via gavage for last 2 weeks of study measured post-last dose", "type": "functional, organism-based", "in_short": "as §1"}, "[17]": {"target": "5-hydroxytryptamine receptor 2A (Homo sapiens, UniProt P28223)", "sequence (P28223 whole entry)": "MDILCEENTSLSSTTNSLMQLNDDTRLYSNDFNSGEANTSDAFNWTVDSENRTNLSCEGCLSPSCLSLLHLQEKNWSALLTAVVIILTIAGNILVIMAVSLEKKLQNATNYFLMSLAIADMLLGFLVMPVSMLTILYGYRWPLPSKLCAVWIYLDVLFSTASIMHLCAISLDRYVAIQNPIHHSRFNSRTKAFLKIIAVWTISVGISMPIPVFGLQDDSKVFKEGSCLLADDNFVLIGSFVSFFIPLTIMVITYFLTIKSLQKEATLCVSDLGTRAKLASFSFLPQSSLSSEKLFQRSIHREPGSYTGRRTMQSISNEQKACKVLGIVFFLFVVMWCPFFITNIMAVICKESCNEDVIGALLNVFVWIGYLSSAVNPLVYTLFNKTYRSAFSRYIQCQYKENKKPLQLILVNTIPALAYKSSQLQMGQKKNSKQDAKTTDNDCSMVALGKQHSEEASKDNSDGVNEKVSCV", "experiment": "Displacement of [125I](+/-)DOI from recombinant human 5HT2A receptor after 60 mins by scintillation counting analysis"}, "[18]": {"target": "5-hydroxytryptamine receptor 1A (Homo sapiens, UniProt P08908)", "experiment": "Displacement of [3H]8-OH-DPAT from recombinant human 5HT1A after 60 mins by scintillation counting analysis"}, "[19]": {"experiment": "Displacement of [3H]batrachotoxinin from rat brain voltage-gated sodium ion channel site 2 after 60 mins by scintillation counting analysis"}, "[20]": {"target": "Muscarinic acetylcholine receptor M2 (Homo sapiens, UniProt P08172)", "experiment": "Displacement of [3H]AF-DX 384 from recombinant human M2 receptor after 60 mins by scintillation counting analysis"}, "Vasopressin V1a receptor": {"target": "Vasopressin V1a receptor (Homo sapiens, UniProt P37288)", "experiment": "Displacement of [3H]AVP from recombinant human V1A receptor after 60 mins by scintillation counting analysis"}},
  "note": "The source made the active and inactive calls. The calls are words filed in the database; no cut-off is given here.",
  "data": [
    {"smiles": "O=C(Nc1ccc(OC(F)F)nc1)NC1CCN(c2ncnc3c2nc(-c2ccccc2Cl)n3-c2ccc(Cl)cc2)CC1", "values": [
      {"measurement": "EC50", "setting": "[1]", "result": "> 10", "unit": "µM"},
      {"measurement": "IC50", "setting": "[1]", "result": "> 10", "unit": "µM"},
      {"measurement": "EC50", "setting": "Adenosine receptor A2a", "result": "> 10", "unit": "µM"},
      {"measurement": "IC50", "setting": "Adenosine receptor A2a", "result": "> 10", "unit": "µM"},
      {"measurement": "EC50", "setting": "D(2) dopamine receptor", "result": "> 10", "unit": "µM"},
      {"measurement": "IC50", "setting": "D(2) dopamine receptor", "result": "> 10", "unit": "µM"},
      {"measurement": "EC50", "setting": "Glutamate NMDA receptor", "result": "> 10", "unit": "µM"},
      {"measurement": "IC50", "setting": "Glutamate NMDA receptor", "result": "> 10", "unit": "µM"},
      {"measurement": "EC50", "setting": "[2]", "result": "> 10", "unit": "µM"},
      {"measurement": "IC50", "setting": "[2]", "result": "> 10", "unit": "µM"},
      {"measurement": "EC50", "setting": "Histamine H1 receptor", "result": "> 10", "unit": "µM"},
      {"measurement": "IC50", "setting": "Histamine H1 receptor", "result": "> 10", "unit": "µM"},
      {"measurement": "EC50", "setting": "Endothelin-1 receptor", "result": "> 10", "unit": "µM"},
      {"measurement": "IC50", "setting": "Endothelin-1 receptor", "result": "> 10", "unit": "µM"},
      {"measurement": "EC50", "setting": "[3]", "result": "> 10", "unit": "µM"},
      {"measurement": "IC50", "setting": "[3]", "result": "> 10", "unit": "µM"},
      {"measurement": "EC50", "setting": "[4]", "result": "> 10", "unit": "µM"},
      {"measurement": "IC50", "setting": "[4]", "result": "> 10", "unit": "µM"},
      {"measurement": "EC50", "setting": "[5]", "result": "> 10", "unit": "µM"},
      {"measurement": "IC50", "setting": "[5]", "result": "> 10", "unit": "µM"},
      {"measurement": "EC50", "setting": "[6]", "result": "> 10", "unit": "µM"},
      {"measurement": "IC50", "setting": "[6]", "result": "> 10", "unit": "µM"},
      {"measurement": "EC50", "setting": "Acetylcholinesterase", "result": "> 10", "unit": "µM"},
      {"measurement": "IC50", "setting": "Acetylcholinesterase", "result": "> 10", "unit": "µM"},
      {"measurement": "EC50", "setting": "[7]", "result": "> 10", "unit": "µM"},
      {"measurement": "IC50", "setting": "[7]", "result": "> 10", "unit": "µM"},
      {"measurement": "EC50", "setting": "[8]", "result": "> 10", "unit": "µM"},
      {"measurement": "IC50", "setting": "[8]", "result": "> 10", "unit": "µM"},
      {"measurement": "EC50", "setting": "[9]", "result": "> 10", "unit": "µM"},
      {"measurement": "IC50", "setting": "[9]", "result": "> 10", "unit": "µM"},
      {"measurement": "EC50", "setting": "[10]", "result": "> 10", "unit": "µM"},
      {"measurement": "IC50", "setting": "[10]", "result": "> 10", "unit": "µM"},
      {"measurement": "EC50", "setting": "[11]", "result": "> 10", "unit": "µM"},
      {"measurement": "IC50", "setting": "[11]", "result": "> 10", "unit": "µM"},
      {"measurement": "Activity", "setting": "Mus musculus [12]", "result": "Active"},
      {"measurement": "EC50", "setting": "[13]", "result": "> 10", "unit": "µM"},
      {"measurement": "IC50", "setting": "[13]", "result": "> 10", "unit": "µM"},
      {"measurement": "EC50", "setting": "Glucocorticoid receptor", "result": "> 10", "unit": "µM"},
      {"measurement": "IC50", "setting": "Glucocorticoid receptor", "result": "> 10", "unit": "µM"},
      {"measurement": "EC50", "setting": "[14]", "result": "> 10", "unit": "µM"},
      {"measurement": "IC50", "setting": "[14]", "result": "> 10", "unit": "µM"},
      {"measurement": "EC50", "setting": "[15]", "result": "> 10", "unit": "µM"},
      {"measurement": "IC50", "setting": "[15]", "result": "> 10", "unit": "µM"},
      {"measurement": "Activity", "setting": "Mus musculus [16]", "result": "Active"},
      {"measurement": "EC50", "setting": "[17]", "result": "> 10", "unit": "µM"},
      {"measurement": "IC50", "setting": "[17]", "result": "> 10", "unit": "µM"},
      {"measurement": "EC50", "setting": "[18]", "result": "> 10", "unit": "µM"},
      {"measurement": "IC50", "setting": "[18]", "result": "> 10", "unit": "µM"},
      {"measurement": "EC50", "setting": "[19]", "result": "> 10", "unit": "µM"},
      {"measurement": "IC50", "setting": "[19]", "result": "> 10", "unit": "µM"},
      {"measurement": "EC50", "setting": "[20]", "result": "> 10", "unit": "µM"},
      {"measurement": "IC50", "setting": "[20]", "result": "> 10", "unit": "µM"},
      {"measurement": "EC50", "setting": "Vasopressin V1a receptor", "result": "> 10", "unit": "µM"},
      {"measurement": "IC50", "setting": "Vasopressin V1a receptor", "result": "> 10", "unit": "µM"}
    ]}
  ]
}
